ChEMBL document CHEMBL1649165, “Activity profile in vitro of micafungin against Spanish clinical isolates of common and emerging species of yeasts and molds” (2009)
Values after ≈ are worked out from the molar mass of the structure shown.

Experiments:
Assay type in all cases: functional
Lewia infectoria = test: Antimicrobial activity against Alternaria infectoria by broth microdilution method
Procedure, shortened: (§1)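 Clinical mould isolates, tested by broth microdilution using the AFST-EUCAST reference method for filamentous fungi. For echinocandins, the endpoint was the minimum effective concentration: the lowest drug concentration giving aberrant hyphal growth, read with an inverted microscope.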

Fusarium oxysporum = test: Antimicrobial activity against Fusarium oxysporum by broth microdilution method; procedure, shortened: as §1
Fusarium reticulatum = test: Antimicrobial activity against Fusarium reticulatum by broth microdilution method
Procedure, shortened: (§2)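 Filamentous fungus clinical isolates tested by the AFST-EUCAST reference broth microdilution method for moulds. For echinocandins, the endpoint was the minimum effective concentration: the lowest drug concentration giving aberrant hyphal growth, read with an inverted microscope.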

Diutina rugosa = test: Antimicrobial activity against Candida rugosa by broth microdilution method
Procedure, shortened: (§3)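 Clinical isolates from human patients, tested by broth microdilution using the AFST-EUCAST reference procedure for fermentative yeasts. The MIC was read per that reference method.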

Aspergillus sydowii = test: Antimicrobial activity against Aspergillus sydowii by broth microdilution method; procedure, shortened: as §1
[1] = Antimicrobial activity against Rhizopus microsporus by broth microdilution method; procedure, shortened: as §2
Rhizomucor = test: Antimicrobial activity against Rhizomucor spp.by broth microdilution method; procedure, shortened: as §2
Aspergillus nidulans = test: Antimicrobial activity against Aspergillus nidulans by broth microdilution method; procedure, shortened: as §1
Aspergillus ustus = test: Antimicrobial activity against Aspergillus ustus by broth microdilution method; procedure, shortened: as §1
Trichosporon dermatis = test: Antimicrobial activity against Trichosporon dermatis by broth microdilution method; conditions: Cutaneotrichosporon dermatis
Procedure, shortened: (§4)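 Nonfermentative yeast clinical isolates (Rhodotorula, Trichosporon) tested by broth microdilution. The EUCAST yeast recommendations were followed strictly, with one minor modification to improve growth. MIC was read as the endpoint.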

[2] = tested on: Meyerozyma guilliermondii; test: Antimicrobial activity against Candida guilliermondii by broth microdilution method; procedure, shortened: as §3
Geotrichum candidum = test: Antimicrobial activity against Galactomyces geotrichum by broth microdilution method
Aspergillus glaucus = test: Antimicrobial activity against Aspergillus glaucus by broth microdilution method; procedure, shortened: as §1
Aspergillus niger = test: Antimicrobial activity against Aspergillus niger by broth microdilution method; procedure, shortened: as §1
Paecilomyces lilacinus = test: Antimicrobial activity against Paecilomyces lilacinus by broth microdilution method; conditions: Purpureocillium lilacinum; procedure, shortened: as §2
Trichoderma = test: Antimicrobial activity against Trichoderma spp. by broth microdilution method; procedure, shortened: as §2
[3] = tested on: Cryptococcus deneoformans; test: Antimicrobial activity against Cryptococcus neoformans var. neoformans by broth microdilution method
Procedure, shortened: (§5)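 Clinical isolates of nonfermentative yeasts, tested by broth microdilution following EUCAST recommendations. The only change from that method was a minor modification to improve growth.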

Aspergillus fumigatus = test: Antimicrobial activity against Aspergillus fumigatus by broth microdilution method; procedure, shortened: as §1
Pichia norvegensis = test: Antimicrobial activity against Candida norvegensis by broth microdilution method; procedure, shortened: as §3
Papiliotrema laurentii = test: Antimicrobial activity against Cryptococcus laurentii by broth microdilution method; procedure, shortened: as §5
Saccharomyces cerevisiae = test: Antimicrobial activity against Saccharomyces cerevisiae by broth microdilution method
Torulaspora delbrueckii = test: Antimicrobial activity against Candida coliculosa by broth microdilution method; procedure, shortened: as §3
Aspergillus versicolor = test: Antimicrobial activity against Aspergillus versicolor by broth microdilution method; procedure, shortened: as §1
Aspergillus ochraceus = test: Antimicrobial activity against Aspergillus ochraceus by broth microdilution method; procedure, shortened: as §1
Trichosporon inkin = test: Antimicrobial activity against Trichosporon inkin by broth microdilution method; procedure, shortened: as §4
Trichosporon = test: Antimicrobial activity against Trichosporon spp. by broth microdilution method; procedure, shortened: as §4
Fusarium verticillioides = test: Antimicrobial activity against Fusarium verticillioides by broth microdilution method; procedure, shortened: as §2
Acremonium sp. = test: Antimicrobial activity against Acremonium sp.by broth microdilution method; procedure, shortened: as §1
[Candida] zeylanoides = Antimicrobial activity against Candida zeylanoides by broth microdilution method; conditions: Dujonia zeylanoides; procedure, shortened: as §3
Saksenaea vasiformis = test: Antimicrobial activity against Saksenaea vasiformis by broth microdilution method; procedure, shortened: as §2
Aspergillus sclerotiorum = test: Antimicrobial activity against Aspergillus sclerotiorum by broth microdilution method; procedure, shortened: as §1
Penicillium = test: Antimicrobial activity against Penicillium spp. by broth microdilution method; procedure, shortened: as §2
Ustilago = test: Antimicrobial activity against Ustilago spp by broth microdilution method
Rhodotorula mucilaginosa = test: Antimicrobial activity against Rhodotorula mucilaginosa by broth microdilution method; procedure, shortened: as §4
Scytalidium hyalinum = test: Antimicrobial activity against Scytalidium hyalinum by broth microdilution method; conditions: Neoscytalidium hyalinum; procedure, shortened: as §2
Trichosporon domesticum = test: Antimicrobial activity against Trichosporon mycotoxinivorans by broth microdilution method; conditions: Apiotrichum domesticum
Procedure, shortened: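 Spanish human clinical isolates were tested as nonfermentative yeasts by broth microdilution. The method strictly followed the EUCAST recommendations, with a minor modification to improve growth, and the read-out was the MIC.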

Phialemonium curvatum = test: Antimicrobial activity against Phialemonium curvatum by broth microdilution method; conditions: Thyridium curvatum; procedure, shortened: as §2
Exophiala dermatitidis = test: Antimicrobial activity against Exophiala dermatitidis by broth microdilution method
Alternaria alternata = test: Antimicrobial activity against Alternaria alternata by broth microdilution method; procedure, shortened: as §1
Candida metapsilosis = test: Antimicrobial activity against Candida metapsilosis by broth microdilution method; conditions: Lodderomyces metapsilosis; procedure, shortened: as §3
Trichosporon ovoides = test: Antimicrobial activity against Trichosporon ovoides by broth microdilution method; procedure, shortened: as §4
[4] = tested on: Scopulariopsis brevicaulis; test: Antimicrobial activity against Scopulariopsis brevicaulis by broth microdilution method; procedure, shortened: as §2
Trichosporon jirovecii = test: Antimicrobial activity against Trichosporon jirovecii by broth microdilution method; conditions: Cutaneotrichosporon jirovecii; procedure, shortened: as §4
Exophiala jeanselmei = test: Antimicrobial activity against Exophiala jeanselmei by broth microdilution method

Question: Which MIC50 (Lewia infectoria) does the source give for `CCC(C)n1ncn(-c2ccc(N3CCN(c4ccc(OCC5COC(Cn6cncn6)(c6ccc(Cl)cc6Cl)O5)cc4)CC3)cc2)c1=O` (stereo not drawn) [ITRACONAZOLE] here?
Answer: 2 mg/L (≈ 2.83 µM)

Question: What about the MIC90 (Lewia infectoria) of the same compound?
Answer: > 8 mg/L

Question: And the MIC50 (Fusarium oxysporum)?
Answer: > 8 mg/L

Question: What about the MIC90 (Fusarium oxysporum) of the same compound?
Answer: > 8 mg/L

Question: And the MIC50 (Fusarium reticulatum)?
Answer: > 8 mg/L

Question: What about the MIC90 (Fusarium reticulatum) of the same compound?
Answer: > 8 mg/L

Question: And the MIC50 (Diutina rugosa)?
Answer: 0.12 mg/L (≈ 0.17 µM)

Question: What about the MIC90 (Diutina rugosa) of the same compound?
Answer: > 8 mg/L

Question: What about the MIC50 (Aspergillus sydowii) of the same compound?
Answer: 0.5 mg/L (≈ 0.709 µM)

Question: What about the MIC90 (Aspergillus sydowii) of the same compound?
Answer: > 8 mg/L

Question: And the MIC50 [1]?
Answer: > 8 mg/L

Question: What about the MIC90 [1] of the same compound?
Answer: > 8 mg/L

Question: And the MIC50 (Rhizomucor)?
Answer: > 8 mg/L

Question: And the MIC90 (Rhizomucor)?
Answer: > 8 mg/L

Question: And the MIC50 (Aspergillus nidulans)?
Answer: 0.25 mg/L (≈ 0.354 µM)

Question: And the MIC90 (Aspergillus nidulans)?
Answer: 0.5 mg/L (≈ 0.709 µM)

Question: And the MIC50 (Aspergillus ustus)?
Answer: 0.5 mg/L (≈ 0.709 µM)

Question: And the MIC90 (Aspergillus ustus)?
Answer: > 8 mg/L

Question: And the MIC50 (Trichosporon dermatis)?
Answer: 0.5 mg/L (≈ 0.709 µM)

Question: And the MIC90 (Trichosporon dermatis)?
Answer: > 8 mg/L

Question: What about the MIC50 [2] of the same compound?
Answer: 0.25 mg/L (≈ 0.354 µM)

Question: And the MIC90 [2]?
Answer: > 8 mg/L

Question: What about the MIC50 (Geotrichum candidum) of the same compound?
Answer: 0.5 mg/L (≈ 0.709 µM)

Question: And the MIC90 (Geotrichum candidum)?
Answer: 2 mg/L (≈ 2.83 µM)

Question: And the MIC50 (Aspergillus glaucus)?
Answer: 0.5 mg/L (≈ 0.709 µM)

Question: And the MIC90 (Aspergillus glaucus)?
Answer: > 8 mg/L

Question: And the MIC50 (Aspergillus niger)?
Answer: 1 mg/L (≈ 1.42 µM)

Question: And the MIC90 (Aspergillus niger)?
Answer: > 8 mg/L

Question: What about the MIC50 (Paecilomyces lilacinus) of the same compound?
Answer: > 8 mg/L

Question: What about the MIC90 (Paecilomyces lilacinus) of the same compound?
Answer: > 8 mg/L

Question: And the MIC50 (Trichoderma)?
Answer: > 8 mg/L

Question: And the MIC90 (Trichoderma)?
Answer: > 8 mg/L

Question: And the MIC50 [3]?
Answer: 0.12 mg/L (≈ 0.17 µM)

Question: What about the MIC90 [3] of the same compound?
Answer: 0.5 mg/L (≈ 0.709 µM)

Question: And the MIC50 (Aspergillus fumigatus)?
Answer: 0.25 mg/L (≈ 0.354 µM)

Question: And the MIC90 (Aspergillus fumigatus)?
Answer: 0.5 mg/L (≈ 0.709 µM)

Question: And the MIC50 (Pichia norvegensis)?
Answer: 0.12 mg/L (≈ 0.17 µM)

Question: What about the MIC90 (Pichia norvegensis) of the same compound?
Answer: > 8 mg/L

Question: And the MIC50 (Papiliotrema laurentii)?
Answer: 0.5 mg/L (≈ 0.709 µM)

Question: And the MIC90 (Papiliotrema laurentii)?
Answer: > 8 mg/L

Question: And the MIC50 (Saccharomyces cerevisiae)?
Answer: 0.5 mg/L (≈ 0.709 µM)

Question: What about the MIC90 (Saccharomyces cerevisiae) of the same compound?
Answer: 2 mg/L (≈ 2.83 µM)

Question: What about the MIC50 (Torulaspora delbrueckii) of the same compound?
Answer: 0.12 mg/L (≈ 0.17 µM)

Question: What about the MIC90 (Torulaspora delbrueckii) of the same compound?
Answer: > 8 mg/L

Question: And the MIC50 (Aspergillus versicolor)?
Answer: 0.5 mg/L (≈ 0.709 µM)

Question: What about the MIC90 (Aspergillus versicolor) of the same compound?
Answer: 1 mg/L (≈ 1.42 µM)

Question: What about the MIC50 (Aspergillus ochraceus) of the same compound?
Answer: 0.5 mg/L (≈ 0.709 µM)

Question: What about the MIC90 (Aspergillus ochraceus) of the same compound?
Answer: > 8 mg/L

Question: What about the MIC50 (Trichosporon inkin) of the same compound?
Answer: 0.12 mg/L (≈ 0.17 µM)

Question: What about the MIC90 (Trichosporon inkin) of the same compound?
Answer: 0.25 mg/L (≈ 0.354 µM)

Question: And the MIC50 (Trichosporon)?
Answer: 0.5 mg/L (≈ 0.709 µM)

Question: And the MIC90 (Trichosporon)?
Answer: > 8 mg/L

Question: And the MIC50 (Fusarium verticillioides)?
Answer: > 8 mg/L

Question: And the MIC90 (Fusarium verticillioides)?
Answer: > 8 mg/L

Question: And the MIC50 (Acremonium sp.)?
Answer: > 8 mg/L

Question: What about the MIC90 (Acremonium sp.) of the same compound?
Answer: > 8 mg/L

Question: What about the MIC50 ([Candida] zeylanoides) of the same compound?
Answer: 0.12 mg/L (≈ 0.17 µM)

Question: And the MIC90 ([Candida] zeylanoides)?
Answer: > 8 mg/L

Question: What about the MIC50 (Saksenaea vasiformis) of the same compound?
Answer: > 8 mg/L

Question: And the MIC90 (Saksenaea vasiformis)?
Answer: > 8 mg/L

Question: What about the MIC50 (Aspergillus sclerotiorum) of the same compound?
Answer: 0.5 mg/L (≈ 0.709 µM)

Question: What about the MIC90 (Aspergillus sclerotiorum) of the same compound?
Answer: > 8 mg/L

Question: And the MIC50 (Penicillium)?
Answer: 0.5 mg/L (≈ 0.709 µM)

Question: What about the MIC90 (Penicillium) of the same compound?
Answer: > 8 mg/L

Question: What about the MIC50 (Ustilago) of the same compound?
Answer: 0.5 mg/L (≈ 0.709 µM)

Question: And the MIC90 (Ustilago)?
Answer: > 8 mg/L

Question: What about the MIC50 (Rhodotorula mucilaginosa) of the same compound?
Answer: 8 mg/L (≈ 11.3 µM)

Question: And the MIC90 (Rhodotorula mucilaginosa)?
Answer: > 8 mg/L

Question: What about the MIC50 (Scytalidium hyalinum) of the same compound?
Answer: 0.12 mg/L (≈ 0.17 µM)

Question: What about the MIC90 (Scytalidium hyalinum) of the same compound?
Answer: > 8 mg/L

Question: What about the MIC50 (Trichosporon domesticum) of the same compound?
Answer: 0.5 mg/L (≈ 0.709 µM)

Question: What about the MIC90 (Trichosporon domesticum) of the same compound?
Answer: > 8 mg/L

Question: And the MIC50 (Phialemonium curvatum)?
Answer: > 8 mg/L

Question: What about the MIC90 (Phialemonium curvatum) of the same compound?
Answer: > 8 mg/L

Question: What about the MIC50 (Exophiala dermatitidis) of the same compound?
Answer: 0.12 mg/L (≈ 0.17 µM)

Question: What about the MIC90 (Exophiala dermatitidis) of the same compound?
Answer: > 8 mg/L

Question: What about the MIC50 (Alternaria alternata) of the same compound?
Answer: 0.5 mg/L (≈ 0.709 µM)

Question: And the MIC90 (Alternaria alternata)?
Answer: > 8 mg/L

Question: What about the MIC50 (Candida metapsilosis) of the same compound?
Answer: 0.12 mg/L (≈ 0.17 µM)

Question: What about the MIC90 (Candida metapsilosis) of the same compound?
Answer: > 8 mg/L

Question: What about the MIC50 (Trichosporon ovoides) of the same compound?
Answer: 0.5 mg/L (≈ 0.709 µM)

Question: And the MIC90 (Trichosporon ovoides)?
Answer: > 8 mg/L

Question: What about the MIC50 [4] of the same compound?
Answer: > 8 mg/L

Question: What about the MIC90 [4] of the same compound?
Answer: > 8 mg/L

Question: What about the MIC50 (Trichosporon jirovecii) of the same compound?
Answer: 0.5 mg/L (≈ 0.709 µM)

Question: What about the MIC90 (Trichosporon jirovecii) of the same compound?
Answer: > 8 mg/L

Question: And the MIC50 (Exophiala jeanselmei)?
Answer: 0.12 mg/L (≈ 0.17 µM)

Question: And the MIC90 (Exophiala jeanselmei)?
Answer: > 8 mg/L
